{
  "source": "ChEMBL document CHEMBL3232879",
  "about": "“4,5,6,7-Tetrahydro-isoxazolo-[4,5-c]-pyridines as a new class of cytotoxic Hsp90 inhibitors” (Eur J Med Chem, 2014)",
  "key": {"[1]": {"molecular_target": "T1, Protein deacetylase HDAC6 (Homo sapiens, UniProt Q9UBN7)", "T1 sequence (Q9UBN7 whole entry)": "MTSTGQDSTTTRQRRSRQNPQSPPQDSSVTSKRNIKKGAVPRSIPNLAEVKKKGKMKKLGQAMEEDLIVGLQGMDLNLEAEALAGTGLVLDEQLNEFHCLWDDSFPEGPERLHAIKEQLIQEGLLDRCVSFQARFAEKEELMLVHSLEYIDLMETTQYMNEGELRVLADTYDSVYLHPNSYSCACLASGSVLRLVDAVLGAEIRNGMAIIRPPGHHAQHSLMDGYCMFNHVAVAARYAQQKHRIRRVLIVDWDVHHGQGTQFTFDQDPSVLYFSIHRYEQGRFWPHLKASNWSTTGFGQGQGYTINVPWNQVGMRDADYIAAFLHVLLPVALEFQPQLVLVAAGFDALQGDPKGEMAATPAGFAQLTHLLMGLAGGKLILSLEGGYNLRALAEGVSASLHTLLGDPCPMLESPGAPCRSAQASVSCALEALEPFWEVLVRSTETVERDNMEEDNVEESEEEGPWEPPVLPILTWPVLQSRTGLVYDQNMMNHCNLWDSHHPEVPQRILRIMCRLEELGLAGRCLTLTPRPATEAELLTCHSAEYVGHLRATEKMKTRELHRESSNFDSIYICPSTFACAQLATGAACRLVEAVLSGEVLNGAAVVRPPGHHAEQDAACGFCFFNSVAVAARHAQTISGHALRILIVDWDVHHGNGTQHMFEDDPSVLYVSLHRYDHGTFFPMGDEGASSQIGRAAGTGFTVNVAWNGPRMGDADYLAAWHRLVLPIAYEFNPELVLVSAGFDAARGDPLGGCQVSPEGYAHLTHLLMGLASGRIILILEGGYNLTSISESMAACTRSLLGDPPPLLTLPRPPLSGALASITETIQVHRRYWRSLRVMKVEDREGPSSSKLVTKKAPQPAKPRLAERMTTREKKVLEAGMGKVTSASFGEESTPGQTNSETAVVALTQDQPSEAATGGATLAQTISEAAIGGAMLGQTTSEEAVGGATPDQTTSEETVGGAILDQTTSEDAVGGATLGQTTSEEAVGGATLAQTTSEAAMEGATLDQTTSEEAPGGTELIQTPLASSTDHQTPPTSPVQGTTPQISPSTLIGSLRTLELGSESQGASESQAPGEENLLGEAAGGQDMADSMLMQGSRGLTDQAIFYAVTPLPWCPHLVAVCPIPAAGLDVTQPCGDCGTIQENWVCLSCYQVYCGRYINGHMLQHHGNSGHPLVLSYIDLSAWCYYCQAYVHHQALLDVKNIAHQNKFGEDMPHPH", "experiment": "Inhibition of human HDAC-6 using RHKK(Ac) as substrate"}, "[2]": {"molecular_target": "Histone deacetylase 5 (Homo sapiens, UniProt Q9UQL6)", "sequence (Q9UQL6 whole entry)": "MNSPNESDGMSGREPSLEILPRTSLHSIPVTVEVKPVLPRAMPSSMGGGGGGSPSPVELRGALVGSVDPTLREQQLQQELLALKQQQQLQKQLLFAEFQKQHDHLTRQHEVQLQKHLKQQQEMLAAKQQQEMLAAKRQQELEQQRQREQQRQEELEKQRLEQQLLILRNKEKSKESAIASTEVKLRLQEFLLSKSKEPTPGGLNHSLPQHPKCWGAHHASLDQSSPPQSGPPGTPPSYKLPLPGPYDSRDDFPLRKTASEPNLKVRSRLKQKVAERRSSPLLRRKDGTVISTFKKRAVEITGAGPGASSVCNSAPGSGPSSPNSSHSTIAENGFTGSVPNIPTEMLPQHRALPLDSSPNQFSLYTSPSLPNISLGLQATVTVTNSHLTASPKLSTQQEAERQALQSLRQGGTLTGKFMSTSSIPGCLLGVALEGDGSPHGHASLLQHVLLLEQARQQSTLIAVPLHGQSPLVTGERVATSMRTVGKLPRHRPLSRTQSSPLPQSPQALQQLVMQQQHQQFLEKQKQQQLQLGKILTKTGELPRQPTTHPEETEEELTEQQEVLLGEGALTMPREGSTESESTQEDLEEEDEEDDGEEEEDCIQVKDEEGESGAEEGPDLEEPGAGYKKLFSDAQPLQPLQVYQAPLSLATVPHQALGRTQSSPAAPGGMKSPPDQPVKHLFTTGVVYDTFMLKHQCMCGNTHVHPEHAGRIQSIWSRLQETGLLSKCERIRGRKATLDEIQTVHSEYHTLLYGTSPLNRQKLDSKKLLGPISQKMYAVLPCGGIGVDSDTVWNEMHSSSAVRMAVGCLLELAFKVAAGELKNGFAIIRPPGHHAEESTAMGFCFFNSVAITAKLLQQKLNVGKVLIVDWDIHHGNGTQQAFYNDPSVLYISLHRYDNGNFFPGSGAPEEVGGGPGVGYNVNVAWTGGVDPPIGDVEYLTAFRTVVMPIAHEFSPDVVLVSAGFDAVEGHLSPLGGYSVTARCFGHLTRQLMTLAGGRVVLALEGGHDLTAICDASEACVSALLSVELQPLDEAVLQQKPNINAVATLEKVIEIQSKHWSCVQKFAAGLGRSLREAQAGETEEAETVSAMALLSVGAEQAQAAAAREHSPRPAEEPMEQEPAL", "experiment": "Inhibition of human HDAC-5 using RHKK(Ac) as substrate"}, "[3]": {"molecular_target": "Heat shock protein HSP 90-alpha (Homo sapiens, UniProt P07900)", "experiment": "Displacement of GM-FTC from Hsp90-alpha (unknown origin) after 4 hrs by fluorescence polarization assay"}, "[4]": {"molecular_target": "Histone deacetylase 3/Nuclear receptor corepressor 2 (HDAC3/NCoR2) (Homo sapiens, UniProt O15379)", "sequence (O15379 whole entry)": "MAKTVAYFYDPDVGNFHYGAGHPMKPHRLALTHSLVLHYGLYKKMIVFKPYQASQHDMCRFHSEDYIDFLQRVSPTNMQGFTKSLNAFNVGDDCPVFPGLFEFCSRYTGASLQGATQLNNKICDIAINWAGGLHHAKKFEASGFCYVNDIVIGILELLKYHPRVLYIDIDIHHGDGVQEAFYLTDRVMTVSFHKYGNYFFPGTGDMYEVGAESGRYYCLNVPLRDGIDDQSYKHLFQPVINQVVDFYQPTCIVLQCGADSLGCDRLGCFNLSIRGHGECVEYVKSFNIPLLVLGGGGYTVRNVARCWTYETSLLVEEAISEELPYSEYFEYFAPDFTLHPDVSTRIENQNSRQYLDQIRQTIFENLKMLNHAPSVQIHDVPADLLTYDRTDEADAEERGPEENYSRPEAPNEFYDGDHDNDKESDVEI", "sequence (Q9Y618 whole entry, further chain)": "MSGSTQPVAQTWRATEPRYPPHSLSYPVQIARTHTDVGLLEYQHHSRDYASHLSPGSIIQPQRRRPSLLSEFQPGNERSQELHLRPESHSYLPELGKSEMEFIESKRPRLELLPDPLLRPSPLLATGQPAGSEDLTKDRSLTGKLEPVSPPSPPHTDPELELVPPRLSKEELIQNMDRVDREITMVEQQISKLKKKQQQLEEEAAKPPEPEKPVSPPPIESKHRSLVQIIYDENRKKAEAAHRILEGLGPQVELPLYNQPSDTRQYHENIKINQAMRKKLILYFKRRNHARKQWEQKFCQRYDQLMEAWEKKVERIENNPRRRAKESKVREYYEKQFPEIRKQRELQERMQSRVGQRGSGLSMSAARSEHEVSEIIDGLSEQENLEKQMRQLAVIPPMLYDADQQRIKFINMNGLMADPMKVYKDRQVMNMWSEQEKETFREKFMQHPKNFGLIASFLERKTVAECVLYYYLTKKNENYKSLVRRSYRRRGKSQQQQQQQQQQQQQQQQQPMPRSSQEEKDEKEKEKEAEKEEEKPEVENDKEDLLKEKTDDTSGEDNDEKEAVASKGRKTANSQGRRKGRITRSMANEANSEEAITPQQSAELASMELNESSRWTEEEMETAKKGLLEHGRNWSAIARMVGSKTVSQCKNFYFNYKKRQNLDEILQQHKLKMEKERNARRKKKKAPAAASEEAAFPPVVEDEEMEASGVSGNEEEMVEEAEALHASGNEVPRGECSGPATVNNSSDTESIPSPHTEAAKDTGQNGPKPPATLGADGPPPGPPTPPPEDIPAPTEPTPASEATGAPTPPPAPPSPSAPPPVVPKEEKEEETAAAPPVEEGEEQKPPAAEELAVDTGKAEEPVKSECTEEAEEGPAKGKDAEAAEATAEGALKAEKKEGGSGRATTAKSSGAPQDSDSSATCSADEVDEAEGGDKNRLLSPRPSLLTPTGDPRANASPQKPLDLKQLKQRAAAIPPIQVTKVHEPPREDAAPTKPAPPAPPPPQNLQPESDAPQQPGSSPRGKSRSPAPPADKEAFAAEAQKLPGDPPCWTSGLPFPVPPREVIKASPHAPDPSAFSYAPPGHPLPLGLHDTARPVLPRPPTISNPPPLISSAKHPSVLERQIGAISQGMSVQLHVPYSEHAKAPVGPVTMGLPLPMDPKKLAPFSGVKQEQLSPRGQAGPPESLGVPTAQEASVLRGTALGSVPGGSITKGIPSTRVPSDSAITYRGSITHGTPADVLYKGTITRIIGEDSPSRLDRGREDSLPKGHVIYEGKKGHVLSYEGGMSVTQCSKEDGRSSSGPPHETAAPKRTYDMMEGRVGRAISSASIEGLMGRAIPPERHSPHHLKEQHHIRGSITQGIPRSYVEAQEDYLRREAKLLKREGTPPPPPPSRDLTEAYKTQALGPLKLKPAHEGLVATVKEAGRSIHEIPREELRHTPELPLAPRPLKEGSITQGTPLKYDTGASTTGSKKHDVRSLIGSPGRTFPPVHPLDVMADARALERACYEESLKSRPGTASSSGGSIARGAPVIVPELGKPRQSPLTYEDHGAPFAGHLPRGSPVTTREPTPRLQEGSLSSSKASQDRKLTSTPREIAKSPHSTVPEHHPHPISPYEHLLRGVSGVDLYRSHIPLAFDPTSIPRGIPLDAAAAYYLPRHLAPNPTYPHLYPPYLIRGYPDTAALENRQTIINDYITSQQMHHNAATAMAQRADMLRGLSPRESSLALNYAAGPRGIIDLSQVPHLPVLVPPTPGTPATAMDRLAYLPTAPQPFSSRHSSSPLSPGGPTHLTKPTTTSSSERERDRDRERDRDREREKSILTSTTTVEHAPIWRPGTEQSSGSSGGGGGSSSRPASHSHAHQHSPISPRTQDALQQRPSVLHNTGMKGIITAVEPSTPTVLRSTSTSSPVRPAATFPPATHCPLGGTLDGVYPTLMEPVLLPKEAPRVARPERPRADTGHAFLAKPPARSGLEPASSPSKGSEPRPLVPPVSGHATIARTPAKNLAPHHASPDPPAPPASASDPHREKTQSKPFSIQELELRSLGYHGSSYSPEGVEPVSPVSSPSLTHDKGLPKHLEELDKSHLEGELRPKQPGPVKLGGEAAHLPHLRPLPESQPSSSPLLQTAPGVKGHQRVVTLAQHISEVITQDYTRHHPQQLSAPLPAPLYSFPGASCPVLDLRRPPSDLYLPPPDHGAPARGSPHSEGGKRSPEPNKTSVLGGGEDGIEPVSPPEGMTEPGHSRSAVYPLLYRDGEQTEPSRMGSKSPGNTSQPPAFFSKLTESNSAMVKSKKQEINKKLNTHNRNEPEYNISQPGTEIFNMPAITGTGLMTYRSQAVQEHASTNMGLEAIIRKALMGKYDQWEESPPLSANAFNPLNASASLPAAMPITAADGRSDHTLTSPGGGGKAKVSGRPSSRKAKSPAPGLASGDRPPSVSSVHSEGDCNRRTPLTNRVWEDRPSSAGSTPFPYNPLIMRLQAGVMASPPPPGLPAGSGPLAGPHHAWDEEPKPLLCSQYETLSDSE", "experiment": "Inhibition of human HDAC-3/NCOR-2 using RHKK(Ac) as substrate", "format": "protein-complex assay"}, "[5]": {"molecular_target": "T2, Histone deacetylase 8 (Homo sapiens, UniProt Q9BY41)", "T2 sequence (Q9BY41 whole entry)": "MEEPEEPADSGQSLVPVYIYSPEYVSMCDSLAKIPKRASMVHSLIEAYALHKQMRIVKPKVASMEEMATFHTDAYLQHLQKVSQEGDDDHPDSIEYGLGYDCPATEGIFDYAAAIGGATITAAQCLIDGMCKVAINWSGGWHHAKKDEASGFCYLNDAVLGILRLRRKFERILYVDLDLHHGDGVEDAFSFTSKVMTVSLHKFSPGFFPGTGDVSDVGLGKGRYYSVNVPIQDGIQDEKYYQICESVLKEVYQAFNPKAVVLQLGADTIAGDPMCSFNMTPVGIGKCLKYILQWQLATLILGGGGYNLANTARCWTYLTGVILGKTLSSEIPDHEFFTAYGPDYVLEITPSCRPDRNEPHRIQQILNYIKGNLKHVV", "experiment": "Inhibition of human HDAC-8 using RHK(Ac)K(Ac) as substrate"}, "[6]": {"molecular_target": "Histone deacetylase 4 (Homo sapiens, UniProt P56524)", "sequence (P56524 whole entry)": "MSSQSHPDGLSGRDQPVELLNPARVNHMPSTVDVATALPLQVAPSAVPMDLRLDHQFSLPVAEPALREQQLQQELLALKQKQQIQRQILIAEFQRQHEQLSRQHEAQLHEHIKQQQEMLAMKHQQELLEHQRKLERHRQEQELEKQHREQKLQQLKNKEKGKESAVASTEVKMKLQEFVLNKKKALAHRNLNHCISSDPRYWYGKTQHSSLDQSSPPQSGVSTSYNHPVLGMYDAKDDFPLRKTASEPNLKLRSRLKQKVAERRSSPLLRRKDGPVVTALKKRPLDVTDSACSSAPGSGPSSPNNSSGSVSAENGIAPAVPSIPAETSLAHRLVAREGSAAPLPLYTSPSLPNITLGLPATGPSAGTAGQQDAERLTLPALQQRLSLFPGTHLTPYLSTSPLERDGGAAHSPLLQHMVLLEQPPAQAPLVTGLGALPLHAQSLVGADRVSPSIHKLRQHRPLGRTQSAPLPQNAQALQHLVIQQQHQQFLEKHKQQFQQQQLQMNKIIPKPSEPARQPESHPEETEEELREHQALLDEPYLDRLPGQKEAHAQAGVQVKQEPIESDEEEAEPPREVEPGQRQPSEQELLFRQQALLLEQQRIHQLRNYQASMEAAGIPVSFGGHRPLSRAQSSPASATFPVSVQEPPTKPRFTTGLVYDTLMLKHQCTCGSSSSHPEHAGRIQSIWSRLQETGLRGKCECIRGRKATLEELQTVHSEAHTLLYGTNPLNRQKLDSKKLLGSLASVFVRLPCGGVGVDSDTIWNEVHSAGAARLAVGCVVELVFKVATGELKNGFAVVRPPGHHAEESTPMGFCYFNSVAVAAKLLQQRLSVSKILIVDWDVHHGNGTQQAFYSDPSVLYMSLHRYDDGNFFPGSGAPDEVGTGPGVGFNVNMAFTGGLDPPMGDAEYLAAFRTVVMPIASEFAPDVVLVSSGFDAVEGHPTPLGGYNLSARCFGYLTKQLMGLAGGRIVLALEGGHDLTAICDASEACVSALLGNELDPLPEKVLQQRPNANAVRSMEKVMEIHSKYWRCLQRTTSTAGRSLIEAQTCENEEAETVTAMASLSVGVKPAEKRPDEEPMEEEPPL", "experiment": "Inhibition of human HDAC-4 using RHKK(Ac) as substrate"}, "[7]": {"system": "NCI-H460", "experiment": "Cytotoxicity against human NCI-H460 cells assessed as growth inhibition after 72 hrs by sulforhodamine B assay", "format": "functional, cell-based", "settings": "NCI-H460, 72 h", "in_short": "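Log-phase NCI-H460 cells seeded, drug added 24 h later, exposed 72 h. Survival read by sulforhodamine B staining. IC50 fitted by curve analysis as the concentration halving cell number relative to untreated controls.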"}, "[8]": {"molecular_target": "T3, Histone deacetylase 11 (Homo sapiens, UniProt Q96DB2)", "T3 sequence (Q96DB2 whole entry)": "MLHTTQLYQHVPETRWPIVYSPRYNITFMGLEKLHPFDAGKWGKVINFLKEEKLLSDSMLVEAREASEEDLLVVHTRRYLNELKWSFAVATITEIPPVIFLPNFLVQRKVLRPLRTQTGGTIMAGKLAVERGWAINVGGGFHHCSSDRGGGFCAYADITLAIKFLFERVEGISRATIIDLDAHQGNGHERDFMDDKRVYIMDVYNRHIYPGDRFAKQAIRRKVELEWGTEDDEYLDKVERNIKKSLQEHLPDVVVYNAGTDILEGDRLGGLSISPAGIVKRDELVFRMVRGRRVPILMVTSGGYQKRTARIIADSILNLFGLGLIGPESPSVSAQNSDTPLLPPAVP", "experiment": "Inhibition of human HDAC-11 using RHKK(Ac) as substrate"}},
  "data": [
    {"smiles": "CC(C)c1cc(C(=O)N2CCc3onc(C(=O)NCCCCCCC(=O)NO)c3C2)c(O)cc1O", "values": [
      {"measurement": "IC50", "setting": "[1]", "value": 4.1, "unit": "nM"},
      {"measurement": "IC50", "setting": "[2]", "value": 1580, "unit": "nM"},
      {"measurement": "IC50", "setting": "[3]", "value": 33, "unit": "nM"},
      {"measurement": "IC50", "setting": "[4]", "value": 4230, "unit": "nM"},
      {"measurement": "IC50", "setting": "[5]", "value": 1760, "unit": "nM"},
      {"measurement": "IC50", "setting": "[6]", "value": 75900, "unit": "nM"},
      {"measurement": "IC50", "setting": "[7]", "value": 3900, "unit": "nM"},
      {"measurement": "IC50", "setting": "[8]", "value": 521, "unit": "nM"}
    ]}
  ]
}
